According to ChEMBL document CHEMBL1255277, “Acinetobacter radioresistens as a silent source of carbapenem resistance for Acinetobacter spp” (2008):
In brackets after ≈: the same amount, converted by molar mass. Activity calls are given as the source filed them. The calls are words filed in the database; no cut-off is given here.

How the values were obtained:
Escherichia coli [1] = assay: Antimicrobial activity against Escherichia coli TOP10 by Etest; format: functional
Outline: (§1)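 MIC read by Etest on Mueller-Hinton agar at 37°C. Test strains were E. coli TOP10 and TOP10 recombinants carrying cloned OXA-23-like oxacillinase genes. Recombinant clones had been selected on kanamycin (30 μg/ml) plus amoxicillin (30 μg/ml), and cloned inserts were confirmed by double-strand sequencing.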

Escherichia coli [2] = assay: Antimicrobial activity against Escherichia coli TOP10 harboring Beta-lactamase OXA-103 by Etest; format: functional; outline: as §1
Escherichia coli [3] = assay: Antimicrobial activity against Escherichia coli TOP10 harboring Beta-lactamase OXA-102 by Etest; format: functional; outline: as §1
Acinetobacter baumannii = assay: Activity of beta lactamase OXA23 in Acinetobacter baumannii Ab13 assessed as compound hydrolysis rate per mg of protein by spectrophotometry
Outline: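 Crude culture extract (enzyme source) of the strain; hydrolysis followed by UV spectrophotometry with 100 μM benzylpenicillin or imipenem as substrate; rate expressed as U/mg of protein.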

Escherichia coli [4] = assay: Antimicrobial activity against Escherichia coli TOP10 harboring Beta-lactamase OXA-23 by Etest; format: functional; outline: as §1
[5] = tested on: Acinetobacter radioresistens; assay: Antimicrobial activity against Acinetobacter radioresistens isolates by Etest; format: functional
Outline: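 MICs determined by Etest on Mueller-Hinton agar at 37°C; strains previously grown overnight at 37°C on Mueller-Hinton agar plates.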

Escherichia coli [6] = assay: Antimicrobial activity against Escherichia coli TOP10 harboring Beta-lactamase OXA-105 by Etest; format: functional; outline: as §1

## C[C@@H](O)[C@H]1C(=O)N2C(C(=O)O)=C(SCCNC=N)C[C@H]12 [IMIPENEM ANHYDROUS]
Escherichia coli [1]
  MIC: 0.125 µg/mL (≈ 0.418 µM)
Escherichia coli [2]
  MIC: 1 µg/mL (≈ 3.34 µM)
Escherichia coli [3]
  MIC: 1 µg/mL (≈ 3.34 µM)
Acinetobacter baumannii
  Activity: 0.2 U
Escherichia coli [4]
  MIC: 1 µg/mL (≈ 3.34 µM)
[5]
  growth inhibition (GI): Active
Escherichia coli [6]
  MIC: 1 µg/mL (≈ 3.34 µM)

## CC1(C)S[C@@H]2[C@H](NC(=O)Cc3ccccc3)C(=O)N2[C@H]1C(=O)O
Acinetobacter baumannii
  Activity: 5 U

## C[C@@H](O)[C@H]1C(=O)N2C(C(=O)O)=C(S[C@@H]3CN[C@H](C(=O)N(C)C)C3)[C@H](C)[C@H]12 [MEROPENEM]
Escherichia coli [1]
  MIC: 0.047 µg/mL (≈ 0.123 µM)
Escherichia coli [2]
  MIC: 0.094 µg/mL (≈ 0.245 µM)
Escherichia coli [3]
  MIC: 0.094 µg/mL (≈ 0.245 µM)
Escherichia coli [4]
  MIC: 0.047 µg/mL (≈ 0.123 µM)
[5]
  growth inhibition (GI): Active
Escherichia coli [6]
  MIC: 0.094 µg/mL (≈ 0.245 µM)

## C[C@@H](O)[C@H]1C(=O)N2C(C(=O)O)=C(S[C@@H]3CN[C@H](C(=O)Nc4cccc(C(=O)O)c4)C3)[C@H](C)[C@H]12 [ERTAPENEM]
Escherichia coli [1]
  MIC: 0.004 µg/mL (≈ 0.00841 µM)
Escherichia coli [2]
  MIC: 0.125 µg/mL (≈ 0.263 µM)
Escherichia coli [3]
  MIC: 0.125 µg/mL (≈ 0.263 µM)
Escherichia coli [4]
  MIC: 0.012 µg/mL (≈ 0.0252 µM)
[5]
  growth inhibition (GI): Active
Escherichia coli [6]
  MIC: 0.125 µg/mL (≈ 0.263 µM)
